Reference: ChEMBL document CHEMBL1123352, “Anticonvulsant activity of 2- and 3-aminobenzanilides” (J Med Chem, 1986)
Calls of active or inactive are those of the source. The rule behind the calls is not given here.

Key:
Mus musculus [1] = assay: Anticonvulsant activity against maximal electroshock (MES) induced seizures in mice 30 minutes after ip administration of 100 mg/kg; A=Active; assay type: functional, organism-based; parameters: dose 100 mg/kg
Summary of the method: (§1)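 Male Carworth Farms No. 1 mice were dosed ip with compound in 30% polyethylene glycol 400, at 30, 100 and 300 mg/kg and sometimes 600 mg/kg, and tested 30 min and 4 h later. A drop of 0.9% saline went in the eye, then 60-cycle AC at 50 mA was given for 0.2 s via corneal electrodes. Protection meant abolition of hind limb tonic extension.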

Mus musculus [2] = assay: Anticonvulsant activity against maximal electroshock (MES) induced seizures in mice 4 hours after ip administration of 300 mg/kg; A=Active; assay type: functional, organism-based; parameters: dose 300 mg/kg; summary of the method: as §1
Mus musculus [3] = assay: Compound was tested for toxicity by rotarod assay method in mice 30 min after ip administration of 300 mg/kg; A=Active; assay type: organism-based; parameters: dose 300 mg/kg, route intraperitoneal; conditions: in vivo, 0.5 h
Mus musculus [4] = assay: Anticonvulsant activity against sc pentylenetetrazole-induced convulsions in mice 30 minutes after ip administration of 300 mg/kg; A=Active; assay type: functional, organism-based; parameters: dose 300 mg/kg
Summary of the method: (§2)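 Male Carworth Farms No. 1 mice were dosed ip with compound in 30% PEG 400, at 30–600 mg/kg, and read at 30 min and 4 h. Pentylenetetrazole was given at 85 mg/kg as a 0.5% solution sc in the posterior midline. Protection meant no single episode of clonic spasms lasting at least 5 s over a 30-min observation.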

Mus musculus [5] = assay: Compound was tested for toxicity by rotarod assay method in mice 4 hours after ip administration of 600 mg/kg; A=Active; assay type: organism-based; parameters: dose 600 mg/kg, route intraperitoneal; conditions: in vivo
Mus musculus [6] = assay: Anticonvulsant activity against sc pentylenetetrazole induced convulsions in mice 4 hr after ip administration of 600 mg/kg; A=Active; assay type: functional, organism-based; parameters: dose 600 mg/kg; summary of the method: as §2
Mus musculus [7] = assay: Compound was tested for toxicity by rotarod assay method in mice 30 min after ip administration of 600 mg/kg; no activity; assay type: organism-based; parameters: dose 600 mg/kg, route intraperitoneal; conditions: in vivo, 0.5 h
Mus musculus [8] = assay: Anticonvulsant activity against subcutaneous pentylenetetrazole induced convulsions in mice 4 hr after ip administration of 600 mg/kg.; assay type: functional, organism-based; parameters: dose 600 mg/kg; summary of the method: as §2
Mus musculus [9] = assay: Compound was tested for toxicity by rotarod assay method in mice after intraperitoneal administration after 4 hours at 600 mg/kg; no activity; assay type: organism-based; parameters: dose 600 mg/kg, route intraperitoneal; conditions: in vivo, ip
Mus musculus [10] = assay: Anticonvulsant activity against maximal electroshock (MES) induced seizures in mice 30 minutes after ip administration of 600 mg/kg; A=Active; assay type: functional, organism-based; parameters: dose 600 mg/kg; summary of the method: as §1
Mus musculus [11] = assay: Anticonvulsant activity against subcutaneous pentylenetetrazole induced convulsions in mice 30 min after ip administration of 600 mg/kg.; assay type: functional, organism-based; parameters: dose 600 mg/kg; summary of the method: as §2
Mus musculus [12] = assay: Anticonvulsant activity against maximal electroshock (MES)-induced seizures in mice 4 hours after ip administration of 300 mg/kg; A=Active; assay type: functional, organism-based; parameters: dose 300 mg/kg; summary of the method: as §1
Mus musculus [13] = assay: Anticonvulsant activity against maximal electroshock (MES) induced seizures in mice 4 hours after ip administration of 600 mg/kg.; assay type: functional, organism-based; parameters: dose 600 mg/kg; summary of the method: as §1
Mus musculus [14] = assay: Compound was tested for toxicity by rotarod assay method in mice 4 hours after ip administration at 600 mg/kg; no activity; assay type: organism-based; parameters: dose 600 mg/kg, route intraperitoneal; conditions: in vivo
Mus musculus [15] = assay: Anticonvulsant activity against maximal electroshock (MES) induced seizures in mice 30 minutes after ip administration of 600 mg/kg; NA=No activity; assay type: functional, organism-based; parameters: dose 600 mg/kg; summary of the method: as §1
Mus musculus [16] = assay: Anticonvulsant activity against subcutaneous pentylenetetrazole induced convulsions in mice 4 hours after ip administration of 600 mg/kg; No=No activity; assay type: functional, organism-based; parameters: dose 600 mg/kg; summary of the method: as §2
Mus musculus [17] = assay: Compound was tested for toxicity by rotarod assay method in mice 30 min after ip administration at 600 mg/kg; no activity; assay type: organism-based; parameters: dose 600 mg/kg, route intraperitoneal; conditions: in vivo, 0.5 h
Mus musculus [18] = assay: Compound was tested for toxicity by rotarod assay method in mice 4 hours after ip administration of 600 mg/kg; NA=No activity; assay type: organism-based; parameters: dose 600 mg/kg, route intraperitoneal; conditions: in vivo
Mus musculus [19] = assay: Anticonvulsant activity against maximal electroshock (MES) induced seizures in mice 4 hours after ip administration of 600 mg/kg; A=Active; assay type: functional, organism-based; parameters: dose 600 mg/kg; summary of the method: as §1
Mus musculus [20] = assay: Compound was tested for toxicity by rotarod assay method in mice 30 min after ip administration of 300 mg/kg; Active; assay type: organism-based; parameters: dose 300 mg/kg, route intraperitoneal; conditions: in vivo, 0.5 h
Mus musculus [21] = assay: Anticonvulsant activity against subcutaneous pentylenetetrazole induced convulsions in mice after intraperitoneal administration after 4 hr at 600 mg/kg; NA=No activity; assay type: functional, organism-based; parameters: dose 600 mg/kg; summary of the method: as §2
Mus musculus [22] = assay: Anticonvulsant activity against maximal electroshock (MES) induced seizures in mice 30 minutes after ip administration of 300 mg/kg; A=Active; assay type: functional, organism-based; parameters: dose 300 mg/kg; summary of the method: as §1
Mus musculus [23] = assay: Anticonvulsant activity against sc pentylenetetrazole induced convulsions in mice 30 minutes after ip administration of 600 mg/kg; A=Active; assay type: functional, organism-based; parameters: dose 600 mg/kg; summary of the method: as §2
Mus musculus [24] = assay: Compound was tested for toxicity by rotarod assay method in mice 30 min after ip administration of 600 mg/kg; A=Active; assay type: organism-based; parameters: dose 600 mg/kg, route intraperitoneal; conditions: in vivo, 0.5 h
Mus musculus [25] = assay: Anticonvulsant activity against sc pentylenetetrazole-induced convulsions in mice 30 minutes after ip administration of 300 mg/kg; Active; assay type: functional, organism-based; parameters: dose 300 mg/kg; summary of the method: as §2
Mus musculus [26] = assay: Compound for anticonvulsant activity against maximal electroshock (MES)-induced seizures in mice after administration; assay type: functional; summary of the method: as §1
Mus musculus [27] = assay: Anticonvulsant activity against subcutaneous pentylenetetrazole induced convulsions in mice 4 hours after ip administration of 600 mg/kg; NA=No activity; assay type: functional, organism-based; parameters: dose 600 mg/kg; summary of the method: as §2

With Nc1cccc(C(=O)Nc2ccccc2)c1 the Anticonvulsant activity (Mus musculus [1]) was “Active”, the Anticonvulsant activity (Mus musculus [2]) was “Active” and the Toxicity (Mus musculus [3]) was “Active”. The Anticonvulsant activity (Mus musculus [4]) was “Active”, the Toxicity (Mus musculus [5]) was “Active” and the Anticonvulsant activity (Mus musculus [6]) was “Active”.

With Cc1cccc(C(C)C)c1NC(=O)c1cccc(N)c1 the Toxicity (Mus musculus [7]) was “Not Active”, the Anticonvulsant activity (Mus musculus [8]) was “inactive” and the Toxicity (Mus musculus [9]) was “Not Active”. The Anticonvulsant activity (Mus musculus [10]) was “Active”, the Anticonvulsant activity (Mus musculus [11]) was “inactive” and the Anticonvulsant activity (Mus musculus [12]) was “Active”.

In the case of Cc1cccc(NC(=O)c2ccccc2N)c1, the Anticonvulsant activity (Mus musculus [13]) is reported as “inactive”, the Toxicity (Mus musculus [14]) is reported as “Not Active” and the Anticonvulsant activity (Mus musculus [15]) is reported as “inactive”. The Anticonvulsant activity (Mus musculus [16]) was “inactive”, the Anticonvulsant activity (Mus musculus [11]) was “inactive” and the Toxicity (Mus musculus [17]) was “Not Active”.

For Cc1ccccc1NC(=O)c1ccccc1N, the Toxicity (Mus musculus [18]) was “Not Active”, the Anticonvulsant activity (Mus musculus [19]) was “Active” and the Toxicity (Mus musculus [20]) was “Active”. For the same compound, the Anticonvulsant activity (Mus musculus [21]) was “inactive”, the Anticonvulsant activity (Mus musculus [22]) was “Active” and the Anticonvulsant activity (Mus musculus [23]) was “Active”.

CC(C)c1ccccc1NC(=O)c1ccccc1N was tested, and the Anticonvulsant activity (Mus musculus [13]) was “inactive”, the Toxicity (Mus musculus [14]) was “Not Active” and the Anticonvulsant activity (Mus musculus [15]) was “inactive”. The Anticonvulsant activity (Mus musculus [16]) was “inactive”, the Anticonvulsant activity (Mus musculus [11]) was “inactive” and the Toxicity (Mus musculus [17]) was “Not Active”.

For Cc1ccc(NC(=O)c2ccccc2N)c(C)c1, the Anticonvulsant activity (Mus musculus [8]) was “inactive”, the Toxicity (Mus musculus [18]) was “Not Active” and the Anticonvulsant activity (Mus musculus [19]) was “Active”. For the same compound, the Anticonvulsant activity (Mus musculus [10]) was “Active”, the Toxicity (Mus musculus [24]) was “Active” and the Anticonvulsant activity (Mus musculus [23]) was “Active”.

For Cc1ccc(C)c(NC(=O)c2cccc(N)c2)c1, the Anticonvulsant activity (Mus musculus [13]) was “inactive”, the Toxicity (Mus musculus [14]) was “Not Active” and the Anticonvulsant activity (Mus musculus [15]) was “inactive”. For the same compound, the Anticonvulsant activity (Mus musculus [16]) was “inactive”, the Anticonvulsant activity (Mus musculus [11]) was “inactive” and the Toxicity (Mus musculus [17]) was “Not Active”.

Cc1cccc(C)c1NC(=O)c1ccccc1N was tested, and the Anticonvulsant activity (Mus musculus [8]) was “inactive”, the Anticonvulsant activity (Mus musculus [25]) was “Active” and the Toxicity (Mus musculus [18]) was “Not Active”. For the same compound, the Anticonvulsant activity (Mus musculus [19]) was “Active”, the Toxicity (Mus musculus [20]) was “Active” and the Anticonvulsant activity (Mus musculus [22]) was “Active”.

Cc1cccc(C)c1NC(=O)c1ccc(N)cc1 [AMELTOLIDE] was tested, and the ED50 (Mus musculus [26]) was 2.6 mg/kg.

CCc1cccc(C(C)C)c1NC(=O)c1ccccc1N was tested, and the Anticonvulsant activity (Mus musculus [13]) was “inactive”, the Toxicity (Mus musculus [14]) was “Not Active” and the Anticonvulsant activity (Mus musculus [15]) was “inactive”. The Anticonvulsant activity (Mus musculus [16]) was “inactive”, the Anticonvulsant activity (Mus musculus [11]) was “inactive” and the Toxicity (Mus musculus [17]) was “Not Active”.

For Nc1ccccc1C(=O)Nc1ccccc1, the Anticonvulsant activity (Mus musculus [13]) was “inactive”, the Toxicity (Mus musculus [18]) was “Not Active” and the Toxicity (Mus musculus [24]) was “Active”. For the same compound, the Anticonvulsant activity (Mus musculus [22]) was “Active”, the Anticonvulsant activity (Mus musculus [27]) was “inactive” and the Anticonvulsant activity (Mus musculus [11]) was “inactive”.

In the case of Cc1ccc(NC(=O)c2ccccc2N)cc1C, the Anticonvulsant activity (Mus musculus [13]) is reported as “inactive”, the Toxicity (Mus musculus [14]) is reported as “Not Active” and the Anticonvulsant activity (Mus musculus [15]) is reported as “inactive”. The Anticonvulsant activity (Mus musculus [16]) was “inactive”, the Anticonvulsant activity (Mus musculus [11]) was “inactive” and the Toxicity (Mus musculus [17]) was “Not Active”.

For Cc1ccc(C)c(NC(=O)c2ccccc2N)c1, the Anticonvulsant activity (Mus musculus [13]) was “inactive”, the Toxicity (Mus musculus [14]) was “Not Active” and the Anticonvulsant activity (Mus musculus [15]) was “inactive”. The Anticonvulsant activity (Mus musculus [16]) was “inactive”, the Anticonvulsant activity (Mus musculus [11]) was “inactive” and the Toxicity (Mus musculus [17]) was “Not Active”.
